Experimental data pooled from the literature.
Protocols differ between the studies behind these lines.
Target: Serine/threonine-protein kinase pim-2 (PIM2, Homo sapiens, UniProt Q9P1W9)

`CNC(=O)c1ccc(Nc2ncc(C(F)(F)F)c(NCc3nccnc3N(C)S(C)(=O)=O)n2)cc1` gave a remaining binding of 100% (cell-free assay, competition with immobilised ligand; 0.1 µM).
The remaining signal of `COc1cc(Nc2c(C#N)cnc3cc(OCCCN4CCN(C)CC4)c(OC)cc23)c(Cl)cc1Cl` is reported as 111% (cell-free assay; 0.5 µM).
With `Cc1c(NC(=O)c2cc(C(N)=O)nc3cc(F)ccc23)c(C(F)(F)F)nn1Cc1ccc(C#N)cc1` the remaining binding was 94% (cell-free assay, competition with immobilised ligand; 1 µM).
`Oc1cccc(-c2nc(N3CCOCC3)c3oc4ncccc4c3n2)c1` gave a remaining activity of 90% (enzyme activity, inhibitor; 10 µM).
For `CSc1nc(C)c(-c2ccnc(Nc3ccc(N4CCOCC4)cc3)c2)[nH]1`, the inhibition was -4.8% (enzyme activity, inhibitor; 10 µM).
The inhibition of `CNC(=O)c1cc(Oc2ccc(NC(=O)Nc3ccc(Cl)c(C(F)(F)F)c3)cc2)ccn1` is reported as 9% (enzyme activity, inhibitor; 10 µM).
For `COc1cc(Nc2cnc(C#N)c(O[C@H](C)CN(C)C)n2)ncc1-c1cnn(C)c1`, the remaining activity was 77% (enzyme activity, inhibitor, radiometric; 10 µM).
For `Cc1sc(C(=O)NC2COC2)cc1-n1cc(NC(=O)Nc2c(F)cccc2Cl)cn1`, the remaining activity was 96.5% (enzyme activity, inhibitor; 10 µM).
`COc1cc2ncnc(Nc3ccc(Oc4ccccc4)cc3C)c2cc1OC` gave an inhibition of -2% (enzyme activity, inhibitor; 1 µM).
`Cc1cc(NC(=O)c2cccc3cc(-c4cccc5[nH]nc(N)c45)ccc23)ccc1F` gave an activity vs control of 87% (enzyme activity, inhibitor; 0.1 µM).
`N#Cc1ccc(Nc2ccc3[nH]c(=O)[nH]c3c2)c(Cl)c1` has a remaining binding of 83% (cell-free assay, competition with immobilised ligand; 1 µM).
With `N#CCCc1ccc2c(c1)-c1[nH]c3ccc([N+](=O)[O-])cc3c1CC(=O)N2` the remaining signal was 104% (cell-free assay; 0.5 µM).
`O=c1nc(-c2ccccn2)sc2ccccc12` has a remaining binding of 97% (binding, competition with immobilised ligand; 1 µM).
`COc1cc(Cl)c(C(=O)N[C@@H](CN[C@H]2CC[C@@H](N)CC2)Cc2ccc(C#N)cc2)cc1-c1ccc(CN[C@H](C)c2ccc(C)cc2)o1` has a remaining activity of 92% (enzyme activity, inhibitor; 1 µM).
For `CC(C)(C)c1nc(-c2cccc(NS(=O)(=O)c3c(F)cccc3F)c2F)c(-c2ccnc(N)n2)s1`, the remaining activity was 77% (enzyme activity, inhibitor, radiometric; 1 µM).
With `CN1CC(Oc2cnc(C#N)cc2-c2ccn3nc(NC(=O)C4CC4)cc3c2)C1` the inhibition was 4% (enzyme activity, inhibitor; 1 µM).
For `Nc1nc(NC2CCCCC2)sc1C(=O)c1ccccc1`, the remaining activity was 94% (enzyme activity, inhibitor; 10 µM).
With `CCN(CC)c1ccc(C2=NNC(=O)CC2C)cc1[N+](=O)[O-]` (stereo not shown) the remaining activity was 108% (enzyme activity, inhibitor; 10 µM).
For `CNc1cccc2cc(C(=O)Nc3ccc(C(=O)O)cc3)c(=O)[nH]c12`, the inhibition was 13% (enzyme activity, inhibitor; 10 µM).
`Cc1ccc(C(=O)NCc2ccsc2)cc1C#Cc1cn(C(C)C)c2ncnc(N)c12` gave an activity vs control of 92% (enzyme activity, inhibitor; 1 µM).
For `Cn1nc(C(F)(F)F)cc1-c1cnc(N2CCc3cc(S(=O)(=O)Nc4c(F)cc(Cl)cc4F)cc(N4CCCC4=O)c32)nc1`, the remaining binding was 100% (cell-free assay, competition with immobilised ligand; 1 µM).
`O=C(Nc1cnn(-c2csc(C(=O)NC3COC3)c2)c1)Nc1c(F)cccc1Cl` gave a remaining activity of 129% (enzyme activity, inhibitor; 5 µM).
`O=C(CSc1nc2nccnc2c(=O)n1CCc1ccccc1)Nc1nccs1` gave an inhibition of -5% (enzyme activity, inhibitor; 10 µM).
`CCC(=O)N[C@H]1CC[C@@H](C(=O)N(C)c2ccc(-c3nc4ccccc4o3)cc2)C1` gave a remaining binding of 100% (cell-free assay, competition with immobilised ligand; 1 µM).
The inhibition of `C=CC(=O)Nc1cc(Nc2nccc(Nc3cc(Cl)c(F)cc3C(C)(C)O)n2)c(OC)cc1N1CC[C@@H](N(C)C)C1` is reported as 16% (enzyme activity, inhibitor; 1 µM).
With `CC(C)(O)[C@H]1CC[C@H](Nc2ccc3ncc(-c4cccc(C(F)(F)F)c4)n3n2)CC1` the remaining activity was 29.8% (enzyme activity, inhibitor; 1 µM).
For `O=C1NC(=O)c2cc(Nc3ccc(F)cc3)c(Nc3ccc(F)cc3)cc21`, the remaining signal was 98.6% (cell-free assay; 0.5 µM).
With `COc1ccc2c(c1)O[C@@H](c1ccc(OC)c(OC)c1)C[C@H]2NC(=O)C1(c2ccc3c(c2)OC(F)(F)O3)CC1` the remaining binding was 100% (cell-free assay, competition with immobilised ligand; 1 µM).
With `FC(F)(F)Oc1cccc(-c2cnc3ccc(-c4ccncc4)nn23)c1` the activity vs control was 83% (enzyme activity, inhibitor, radiometric; 5 µM).
The remaining activity of `Cc1ccc(Nc2nccc(N(C)c3ccc4c(C)n(C)nc4c3)n2)cc1S(N)(=O)=O` is reported as 101% (enzyme activity, inhibitor; 0.5 µM).
`CS(=O)(=O)N1CCCC(NC(=O)[C@H](CCC2CCCCC2)NC(=O)c2ccc(CNc3ncnc4c3nnn4-c3ccccc3)cc2)C1` (stereo partly shown) has a remaining binding of 88% (cell-free assay, competition with immobilised ligand; 0.1 µM).
